The results in this text go back to ChEMBL document CHEMBL1154688, “Selective Kv1.5 blockers: development of (R)-1-(methylsulfonylamino)-3-[2-(4-methoxyphenyl)ethyl]-4-(4-methoxyphenyl)-2-imidazolidinone (KVI-020/WYE-160020) as a potential treatment for atrial arrhythmia” (J Med Chem, 2009).

For data set [1], the target named is Potassium voltage-gated channel subfamily A member 5 (Homo sapiens, UniProt P22460). Briefly: Inhibition of human Kv1.5 expressed in CHO cells by patch-clamp technique. The class given is cell-based. In a few lines:
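Human Kv1.5 stably expressed in CHO cells. IC50 was determined by automated patch clamp on the IonWorks platform.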
(In general: In patch-clamp work, channel activity is measured electrically.)

The nature of data set [2]: Aqueous solubility at pH 7.4 by direct UV method. The data set is classed as physicochemical. The note with it: aqueous medium. In a few lines:
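Solubility measured in pH 7.4 buffer with direct UV read-out.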

Data set [3] is described as follows: Metabolic stability in human liver microsomes assessed as half life. The class given is ADME, Microsome. In outline: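 Test compound at 1 μM incubated with 1 mg/mL male beagle dog or male human liver microsomal protein. Half-life was determined from compound loss.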
For orientation: Microsomes from liver hold many membrane-bound enzymes, among them those of drug oxidation.

In a further data set the target is CYP3A4 (Homo sapiens, UniProt P08684). Kind of data set: Inhibition of CYP3A4 at 3 uM by fluorescent method. The data set is classed as ADME. In a few lines: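 CYP3A4 inhibition measured by a fluorescent method.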
CYP3A4, sequence (P08684 whole entry): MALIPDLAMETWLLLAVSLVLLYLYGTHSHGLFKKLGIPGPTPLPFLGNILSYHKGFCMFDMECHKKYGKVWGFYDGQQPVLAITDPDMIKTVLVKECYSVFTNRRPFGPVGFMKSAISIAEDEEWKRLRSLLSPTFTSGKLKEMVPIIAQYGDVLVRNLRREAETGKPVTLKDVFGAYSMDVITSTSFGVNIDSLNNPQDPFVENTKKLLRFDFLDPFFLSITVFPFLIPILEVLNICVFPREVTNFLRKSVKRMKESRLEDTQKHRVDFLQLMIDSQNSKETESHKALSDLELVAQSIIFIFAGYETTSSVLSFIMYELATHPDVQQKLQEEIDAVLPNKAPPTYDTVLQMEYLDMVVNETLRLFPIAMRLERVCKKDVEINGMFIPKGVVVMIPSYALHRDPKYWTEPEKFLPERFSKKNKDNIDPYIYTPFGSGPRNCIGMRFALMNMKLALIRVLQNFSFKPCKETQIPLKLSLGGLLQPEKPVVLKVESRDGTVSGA
Data set [4] deals with Voltage-gated inwardly rectifying potassium channel KCNH2 (Homo sapiens, UniProt Q12809). Briefly: Inhibition of human ERG by patch-clamp technique.
Voltage-gated inwardly rectifying potassium channel KCNH2, sequence (Q12809 whole entry): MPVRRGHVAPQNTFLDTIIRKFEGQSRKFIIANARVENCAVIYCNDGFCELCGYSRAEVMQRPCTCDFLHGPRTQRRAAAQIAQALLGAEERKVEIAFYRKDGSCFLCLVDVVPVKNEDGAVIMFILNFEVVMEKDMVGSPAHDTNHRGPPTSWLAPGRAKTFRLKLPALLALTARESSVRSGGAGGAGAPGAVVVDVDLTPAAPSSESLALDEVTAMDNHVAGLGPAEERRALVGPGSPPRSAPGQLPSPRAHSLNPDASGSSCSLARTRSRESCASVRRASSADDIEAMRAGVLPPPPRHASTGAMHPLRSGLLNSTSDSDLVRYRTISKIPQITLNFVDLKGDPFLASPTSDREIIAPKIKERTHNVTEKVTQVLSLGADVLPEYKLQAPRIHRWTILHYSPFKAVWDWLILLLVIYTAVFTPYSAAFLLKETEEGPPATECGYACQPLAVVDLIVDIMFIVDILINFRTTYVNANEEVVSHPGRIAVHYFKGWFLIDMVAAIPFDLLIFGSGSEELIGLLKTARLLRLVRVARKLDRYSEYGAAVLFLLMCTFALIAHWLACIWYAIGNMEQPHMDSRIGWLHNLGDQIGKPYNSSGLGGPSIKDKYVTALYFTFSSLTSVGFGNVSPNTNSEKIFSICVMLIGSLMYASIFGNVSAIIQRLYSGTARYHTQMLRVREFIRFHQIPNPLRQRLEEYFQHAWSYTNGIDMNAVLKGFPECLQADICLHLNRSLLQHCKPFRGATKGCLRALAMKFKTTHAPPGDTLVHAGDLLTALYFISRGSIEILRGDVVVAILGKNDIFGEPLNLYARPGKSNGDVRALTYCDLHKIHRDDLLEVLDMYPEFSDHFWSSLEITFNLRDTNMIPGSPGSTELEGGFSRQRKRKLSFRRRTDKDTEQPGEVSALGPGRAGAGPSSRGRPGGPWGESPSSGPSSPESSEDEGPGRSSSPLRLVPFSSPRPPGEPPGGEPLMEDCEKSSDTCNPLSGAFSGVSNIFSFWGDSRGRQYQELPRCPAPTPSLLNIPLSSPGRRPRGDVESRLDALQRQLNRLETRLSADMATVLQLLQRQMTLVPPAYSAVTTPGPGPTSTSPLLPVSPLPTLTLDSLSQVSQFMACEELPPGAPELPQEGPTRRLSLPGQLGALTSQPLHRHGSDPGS

Values after ≈ are worked out from the molar mass of the structure shown.

Potassium voltage-gated channel subfamily A member 5, sequence (P22460 whole entry): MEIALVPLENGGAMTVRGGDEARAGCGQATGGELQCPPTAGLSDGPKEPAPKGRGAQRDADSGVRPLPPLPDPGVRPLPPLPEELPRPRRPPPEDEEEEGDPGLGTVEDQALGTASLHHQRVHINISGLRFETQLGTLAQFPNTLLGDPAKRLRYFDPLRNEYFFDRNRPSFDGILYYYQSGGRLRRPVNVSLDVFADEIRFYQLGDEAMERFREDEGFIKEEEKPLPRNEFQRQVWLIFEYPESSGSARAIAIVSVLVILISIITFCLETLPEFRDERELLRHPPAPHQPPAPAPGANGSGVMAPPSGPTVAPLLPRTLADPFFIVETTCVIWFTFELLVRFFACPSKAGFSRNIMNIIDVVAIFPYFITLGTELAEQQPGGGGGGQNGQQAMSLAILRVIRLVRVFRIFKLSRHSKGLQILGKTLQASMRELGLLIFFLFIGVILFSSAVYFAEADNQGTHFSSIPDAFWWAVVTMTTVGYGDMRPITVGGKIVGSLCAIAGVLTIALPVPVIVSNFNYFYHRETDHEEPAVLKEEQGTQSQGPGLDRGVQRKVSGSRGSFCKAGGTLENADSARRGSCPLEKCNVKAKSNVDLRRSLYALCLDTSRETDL

By IC50 is commonly meant the midpoint of a concentration-inhibition curve. A word on the solubility: it is the dissolved amount per volume that the medium holds. Usually half-life stands for the time needed for the level to fall by half in the phase considered. The term inhibition denotes the percentage by which the read-out fell short of the control. `COCCOc1ccc(C2CN(NS(C)(=O)=O)C(=O)N2CCc2ccc(OC)cc2)cc1` (configuration not stated): in data set [1], the IC50 was 7450 nM. In addition, the solubility in data set [2] is 100 µg/mL (≈ 216 µM). In data set [3], the half-life amounted to 30 min. In addition, at 3 µM the inhibition on CYP3A4 was 50%.
In the case of `COc1ccc(CCN2C(=O)N(NS(C)(=O)=O)CC2c2ccc(OC(C)C)cc2)cc1` (configuration not stated), the figures for the half-inhibitory concentration (IC50) in data set [1] and in data set [4] were 240 nM and 17000 nM, respectively. In data set [2], this compound yielded a solubility of 26 µg/mL (≈ 58.1 µM). In addition, in data set [3], the half-life worked out at 30 min. The compound also showed an inhibition at 3 µM against CYP3A4 of 53%.
The matching figures for `COc1ccc(CCN2C(=O)N(NS(C)(=O)=O)CC2c2ccc(C(F)(F)F)cc2)cc1` (configuration not stated): 250 nM, 9100 nM, 13 µg/mL (≈ 28.4 µM), 30 min and 67%.
In data set [1], `COc1ccc(CCN2C(=O)N(NS(C)(=O)=O)CC2c2ccc(Cl)cc2)cc1` (configuration not stated) showed an IC50 of 200 nM. In data set [2], the concentration in solution (solubility) was 4 µg/mL (≈ 9.44 µM). Besides, the half-life in data set [3] is 30 min. For the same compound, the inhibition at 3 µM against CYP3A4 was found to be 27%.
For `CCOc1ccc(CCN2C(=O)N(NS(C)(=O)=O)C[C@@H]2c2ccc(OC)cc2)cc1`, the IC50 in data set [1] came out at 770 nM. The compound also registered a solubility in data set [2] of 43 µg/mL (≈ 99.2 µM). For the same compound, the half-life in data set [3] worked out at 17 min. At 3 µM the inhibition against CYP3A4 was 4%.
`COc1ccc(CCCN2C(=O)N(NS(C)(=O)=O)C[C@H]2c2ccc(OC)cc2)cc1`: the IC50 in data set [1] amounted to 560 nM; in data set [4], 14300 nM. Moreover, the concentration in solution in data set [2] (solubility) was 15 µg/mL (≈ 34.6 µM). In data set [3], the half-life worked out at 12 min. Also, at 3 µM the inhibition against CYP3A4 was 50%.
As for `COc1ccc(CCN2C(=O)N(NS(C)(=O)=O)CC2c2ccc(C3CC3)cc2)cc1` (configuration not stated), the figures for the IC50 in data set [1] and in data set [4] were 160 nM and 8400 nM, respectively. Moreover, the solubility in data set [2] was 1 µg/mL (≈ 2.33 µM). Moreover, the half-life in data set [3] came out at 30 min. The inhibition at 3 µM at CYP3A4 was 78%.
In the case of `COc1ccc(CCCN2C(=O)N(NS(C)(=O)=O)C[C@@H]2c2ccc(OC)cc2)cc1`, the IC50 in data set [1] is 100 nM; in data set [4], 14100 nM. This compound had a solubility in data set [2] of 18 µg/mL (≈ 41.5 µM). Besides, the half-life in data set [3] worked out at 29 min. For the same compound, at CYP3A4, the inhibition at 3 µM turned out to be 84%.
